Results taken from ChEMBL document CHEMBL4513216, “Probing the Open Global Health Chemical Diversity Library for Multistage-Active Starting Points for Next-Generation Antimalarials” (ACS Infect Dis, 2020).

Assay: Toxicity liver stage against HepG2, at 10uM
Type: cell-based
Set-up: test concentration 10 uM, cell line HepG2-A16-CD81EGFP
Details: human, HepG2-A16-CD81EGFP cells; read-out: INHIBITION
In short: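 Uninfected HepG2-A16-CD81EGFP cells, 3 × 10^3 per well, 1536-well, plated on prespotted compound at 10 μM final, parasite-free screening media added to match infected plates; puromycin 10 μM positive, DMSO 0.5% negative; run in parallel with 48 h PbLuc assay at 37 °C, 5% CO2; viability by CellTiter-Glo luminescence, normalized to controls.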

| SMILES | cytotoxicity at 10 µM |
| --- | --- |
| COc1c[nH]c(C(=O)Nc2nc(C(C)(C)C)cs2)cc1=O | -49.6% |
| Cc1nc(N2CCN(C(=O)c3cccs3)CC2)cc(-n2cccc2)n1 | 1.01% |
| CC(C)(C)c1cc(=O)n2c(n1)SCC(C(=O)NCc1ccccn1)C2 (stereo unspecified) | -6.88% |
| O=C(C1CCOC1)N1CCN(Cc2cccnc2)c2ncccc2C1 (stereo unspecified) | 3.07% |
| CCn1nc(C)c2nnn(CC(=O)Nc3ccc(C)cc3)c(=O)c21 | 8.49% |
| NCCC(=O)NCC1(O)CCCN(c2ccnc3cccnc23)C1 (stereo unspecified) | 0.72% |
| COCCC(=O)N1C[C@@H](c2ccccc2F)[C@@]2(CCCC(=O)N2)C1 | 0.55% |
| CNC(=O)c1cn[nH]c1C1(C)CCCN(CC2(O)CCCCC2)C1 (stereo unspecified) | -26% |
| CCn1ncc(CN2CCc3nc(-c4cccnc4)nc(O)c3C2)c1C | -23.7% |
| COc1cnc(C2(O)CCN(C(=O)c3ccco3)CC2)c(OC)n1 | -7.02% |
| Cc1cc(C(=O)NCc2cccs2)c2c(C3CCCN3)noc2n1 (stereo unspecified) | 6.36% |
| Cc1csc(N2CCCN(C(=O)c3cccs3)CC2)n1 | -8.08% |
| CCOCCCC(=O)N1CCCC1c1nc(-c2ccccc2F)c[nH]1 (stereo unspecified) | 12.5% |
| COc1ccccc1CC(C)CC(=O)O (stereo unspecified) | 12.9% |
| Cc1nc(CNCc2ccc(N3CCN(C)CC3)nc2)cs1 | -5.33% |
| CC(C)NC(=O)c1ccc(NC(=O)NC(C)c2ccccn2)cc1 (stereo unspecified) | 9.44% |
| Cc1ccnc(NS(=O)(=O)c2cc(C(N)=O)n(C)c2)c1 | 0.814% |
| O=C(Cc1ccc(F)cc1)NS(=O)(=O)c1ccc(F)c(F)c1 | -9.07% |
| Cc1cc(CN2CCN(C(=O)C3(C#N)CCCC3)CC2)on1 | -14.9% |

| SMILES | cytotoxicity at 10 µM |
| --- | --- |
| Cc1cc(NC(=O)NC(C)(C)c2nc(C)c(C)s2)no1 | -1.95% |
| Cc1nc(CSCCC(=O)NCC(=O)NC(C)C)cs1 | -2.03% |
| CCOCCC(=O)N1CCN(CC(C)O)CC1 (stereo unspecified) | 6.7% |
| COc1cc(NC(=O)NC2CCOCC2)ccc1N1CCOC1=O | -4.59% |
| CS(=O)(=O)N1CCCCCC1C1CCN(Cc2nc(C3CC3)no2)CC1 (stereo unspecified) | -4.09% |
| Cc1nn(C)c(N(C)C)c1CNCc1ccc(N(C)C)nc1 | -1.24% |
| Cc1cc(NC(=O)c2ccc(F)cc2F)n(C)n1 | -2.18% |
| Cc1cc(CNC(=O)Nc2cccc(COCCOC(C)C)c2)no1 | 11% |
| O=C(CN1CCCC1CCCO)NCc1ccccn1 (stereo unspecified) | -5.6% |
| Cc1ccc(F)c2c1CCCN2C(=O)c1cn(CC(=O)N(C)C)nn1 | -0.367% |
| CC(C)(C)n1cc(NCc2cscn2)cn1 | -6.08% |
| O=S(=O)(CCO)Cc1ccc(OC(F)F)cc1 | -2.88% |
| Cn1cc(Br)cc1C(=O)NCC(C)(O)c1ccsc1 (stereo unspecified) | -49% |
| N#Cc1c[nH]c(C(=O)N(Cc2ccc(O)cc2)CC2CC2)c1 | 11.5% |
| CCN(Cc1nc(C2CC2)no1)Cc1ccc(C#N)cc1F | 3.82% |
| Cc1ccc(C(NCC(=O)N2CCNC(=O)C2)c2ccccc2)cc1 (stereo unspecified) | 2.1% |
| CCS(=O)(=O)NCCN(CCO)C1CCc2ccccc21 (stereo unspecified) | 14.4% |
| Cc1ccc(C(CNCc2cccc3c2OCO3)N2CCOCC2)o1 (stereo unspecified) | -38.9% |
| CCN1C(=O)C2(CCCCC2)NC1c1cc(C#N)n(C)c1C (stereo unspecified) | 4.59% |

| SMILES | cytotoxicity at 10 µM |
| --- | --- |
| OCCOc1nc(-c2ccccc2Cl)no1 | -10.5% |
| Cc1c(C(=O)NCC2CCCO2)nnn1-c1cccc2c1CCN(C)C2 (stereo unspecified) | 1.96% |
| CN(CCn1nc2ccccn2c1=O)CC(=O)NC1CC1 | 3.2% |
| Cc1noc(C(C)N2CCN(CC(=O)N3CCOCC3)CC2)n1 (stereo unspecified) | -8.41% |
| O=C(C1CC=CC1)N1CCCn2nnc(CNc3ncccn3)c2C1 | 6.97% |
| CCO[C@H]1CC[C@H]2[C@H]1OCCN2C(=O)CC1=CCCCC1 | 1.75% |
| O=c1ccc2c(n1CCN1CCCC1)CCN(c1ncccn1)CC2 | 8.33% |
| CC(C)CN1C[C@@H]2CN(C(=O)c3cccn3C)C[C@@H]2C1=O | -111% |
| CC(C)(CO)Nc1cc(-c2ccccc2)ncn1 | -7.8% |
| O=C(c1ccc(-c2ccoc2)nc1)N1CCCN(C2CCCCC2)CC1 | 7.69% |
| CSc1ncccc1C(=O)N(C)CCc1scnc1C | 4.23% |
| Cc1nc2cc(OCc3nc(C(=O)NC(CO)CO)co3)ccc2s1 | 4.01% |
| O=c1n(CC2CC2)nc(C2CCNCC2)n1Cc1ccccc1 | -4.8% |
| CCOc1ccccc1N1CCN(CC2(O)CCCNC2)CC1 (stereo unspecified) | -2.36% |
| COc1ccccc1CN1C(=O)O[C@@H]2CN(c3ccccn3)C[C@@H]21 | 5.97% |
| COCC(C)N(Cc1ccccc1OC)C(=O)c1cc(C)[nH]c(=O)c1 (stereo unspecified) | -3.73% |
| O=C(NCCC1CN(Cc2cccnc2)CCO1)c1ccsc1 (stereo unspecified) | -8.03% |
| Cc1ccc(N2CCC(c3nccn3Cc3cscn3)CC2)nn1 | -12.8% |
